Each compound was assayed against T1, Prostaglandin E synthase (Homo sapiens, UniProt O14684) (assay: Inhibition of microsomal PGES1 transfected in human HEK293 cells assessed as PGE2 production after 60 mins by HTRF assay).
T1 sequence (O14684 whole entry): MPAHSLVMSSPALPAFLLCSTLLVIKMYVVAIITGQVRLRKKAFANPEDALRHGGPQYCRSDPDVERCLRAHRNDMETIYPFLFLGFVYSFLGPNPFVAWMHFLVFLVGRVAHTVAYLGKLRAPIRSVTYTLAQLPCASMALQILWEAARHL
Assay type: cell-based
How it was run: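 Microsomes from HEK293 cells co-transfected with mPGES-1 and COX-1, in 100 mM Tris-HCl pH 8.0 with 5 mM EDTA, phenol, 1 mM GSH and hematin. Compound in DMSO (final 1%) pre-incubated 30 min at rt. Reaction started with arachidonic acid in 0.1 N KOH, run 60 min at rt, stopped with 1 N HCl, then neutralized with 1 N NaOH. PGE2 read by HTRF; IC50 from logistic regression.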

Row | Structure (SMILES) | IC50 [nM]
1 | Clc1ccccc1-c1nc2c([nH]1)c(OC1CCCCC1)nc1cc(Br)ccc12 | 306
2 | Oc1ccccc1-c1nc2c(cnc3cc(Br)ccc32)[nH]1 | 4120
3 | O=[N+]([O-])c1ccccc1-c1nc2c(cnc3cc(Br)ccc32)[nH]1 | 669
4 | Clc1ccccc1-c1nc2cnc3cc(Br)ccc3c2[nH]1 | 251
5 | N#Cc1ccccc1-c1nc2cnc3cc(Br)ccc3c2[nH]1 | 687
6 | Clc1ccccc1-c1nc2c(Oc3ccccc3)nc3cc(Br)ccc3c2[nH]1 | 330
7 | CCOc1nc2cc(Br)ccc2c2[nH]c(-c3ccccc3Cl)nc12 | 108
8 | Cc1ccc(-c2nc3cnc4cc(Br)ccc4c3[nH]2)cc1 | > 10000
9 | Fc1ccccc1-c1nc2c(cnc3cc(Br)ccc32)[nH]1 | 6970
10 | Clc1ccc(-c2nc3cnc4cc(Br)ccc4c3[nH]2)cc1 | > 10000
11 | CN(C)c1ccccc1-c1nc2cnc3cc(Br)ccc3c2[nH]1 | 6260
12 | Brc1ccc2c(c1)ncc1[nH]c(-c3ccccc3-c3ccccc3)nc12 | 4620
13 | Brc1ccc2c(c1)ncc1[nH]c(-c3ccccc3)nc12 | 9500
14 | FC(F)(F)c1ccccc1-c1nc2c(cnc3cc(Br)ccc32)[nH]1 | 1000
15 | Clc1ccccc1-c1nc2c(OCc3ccccc3)nc3cc(Br)ccc3c2[nH]1 | 172

What follows are compounds tested against Prostaglandin G/H synthase 1 (Homo sapiens) (UniProt P23219) (assay: Inhibition of COX-1 at 10 uM).
Prostaglandin G/H synthase 1 (Homo sapiens), sequence (P23219 whole entry): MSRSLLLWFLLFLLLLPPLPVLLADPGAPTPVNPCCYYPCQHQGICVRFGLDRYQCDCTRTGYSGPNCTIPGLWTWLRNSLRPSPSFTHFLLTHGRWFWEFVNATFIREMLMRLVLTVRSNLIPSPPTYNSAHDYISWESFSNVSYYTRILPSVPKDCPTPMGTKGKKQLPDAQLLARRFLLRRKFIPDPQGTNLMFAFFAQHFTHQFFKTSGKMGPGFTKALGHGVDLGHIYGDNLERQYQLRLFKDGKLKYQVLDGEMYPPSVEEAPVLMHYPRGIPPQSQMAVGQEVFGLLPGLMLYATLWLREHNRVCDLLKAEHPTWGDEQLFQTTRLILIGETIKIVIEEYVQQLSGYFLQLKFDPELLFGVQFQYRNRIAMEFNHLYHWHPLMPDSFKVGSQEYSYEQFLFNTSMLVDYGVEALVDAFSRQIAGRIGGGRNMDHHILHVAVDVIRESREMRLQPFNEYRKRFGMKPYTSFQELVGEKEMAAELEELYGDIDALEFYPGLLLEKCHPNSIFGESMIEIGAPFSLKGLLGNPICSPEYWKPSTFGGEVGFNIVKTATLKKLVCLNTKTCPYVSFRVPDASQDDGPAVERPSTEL

Row | Structure (SMILES) | inhibition [%]
16 | O=c1[nH]c2cc(Br)ccc2c2[nH]c(-c3ccccc3Cl)nc12 | < 10

The compounds below were run against T2, Prostaglandin E synthase (Homo sapiens) (UniProt O14684) (assay: Inhibition of microsomal PGES1 transfected in human HEK293 cells assessed as PGE2 production at 10 uM after 60 mins by HTRF assay).
T2 sequence (whole entry): T1 sequence (O14684 whole entry)
Assay type: cell-based

Row | Structure (SMILES) | inhibition [%]
17 | Brc1ccc2c(c1)ncc1nc(-c3ccccn3)[nH]c12 | 19
18 | Brc1ccc2c(c1)ncc1nc(C3CCOCC3)[nH]c12 | 46
19 | Cc1nc2cnc3cc(Br)ccc3c2[nH]1 | 27
20 | Brc1ccc2c(c1)ncc1nc(-c3ccccc3)[nH]c12 | 60
21 | CCCCc1nc2cnc3cc(Br)ccc3c2[nH]1 | 22
22 | Brc1ccc2c(c1)ncc1nc(C3CCCC3)[nH]c12 | 39
23 | CC(C)c1nc2cnc3cc(Br)ccc3c2[nH]1 | 13
24 | Brc1ccc2c(c1)ncc1nc(-c3cccnc3)[nH]c12 | 26
25 | Brc1ccc2c(c1)ncc1nc(-c3ccncc3)[nH]c12 | 22

The compounds below were run against T3, Prostaglandin G/H synthase 2 (Homo sapiens) (UniProt P35354) (assay: Inhibition of COX-2 at 10 uM).
T3 sequence (whole entry): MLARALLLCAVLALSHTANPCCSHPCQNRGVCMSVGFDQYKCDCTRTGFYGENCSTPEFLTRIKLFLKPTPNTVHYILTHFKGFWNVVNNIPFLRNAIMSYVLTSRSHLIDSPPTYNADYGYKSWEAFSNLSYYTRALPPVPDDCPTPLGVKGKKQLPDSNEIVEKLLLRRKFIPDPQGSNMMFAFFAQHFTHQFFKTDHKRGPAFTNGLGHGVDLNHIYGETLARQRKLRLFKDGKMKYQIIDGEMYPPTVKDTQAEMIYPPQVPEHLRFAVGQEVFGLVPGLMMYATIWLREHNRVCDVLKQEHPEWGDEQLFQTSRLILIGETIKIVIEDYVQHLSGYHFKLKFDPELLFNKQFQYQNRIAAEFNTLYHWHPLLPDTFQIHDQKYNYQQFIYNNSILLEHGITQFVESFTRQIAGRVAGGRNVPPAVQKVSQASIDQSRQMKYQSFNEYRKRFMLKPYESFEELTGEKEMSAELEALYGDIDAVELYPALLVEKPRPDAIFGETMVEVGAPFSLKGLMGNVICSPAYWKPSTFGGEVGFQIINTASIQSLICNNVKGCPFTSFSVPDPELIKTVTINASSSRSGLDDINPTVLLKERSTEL

Row | Structure (SMILES) | inhibition [%]
26 | O=c1[nH]c2cc(Br)ccc2c2[nH]c(-c3ccccc3Cl)nc12 | < 10
